Test results from ChEMBL document CHEMBL4020832, “Development of (6 R)-2-Nitro-6-[4-(trifluoromethoxy)phenoxy]-6,7-dihydro-5 H-imidazo[2,1- b][1,3]oxazine (DNDI-8219): A New Lead for Visceral Leishmaniasis” (J Med Chem, 2018).

Columns and labels:
[1] = system: Liver; assay: Metabolic stability in CD-1 mouse liver microsomes assessed as parent compound remaining at 0.5 uM after 0.5 hr; type: ADME, microsome
[2] = Metabolic stability in hamster liver microsomes assessed as parent compound remaining at 0.5 uM after 0.5 hr; type: ADME, microsome; conditions: read-out: Stability
[3] = system: Liver; assay: Metabolic stability in human liver microsomes assessed as parent compound remaining at 0.5 uM after 0.5 hr; type: ADME, microsome
[4] = system: Liver; assay: Metabolic stability in CD-1 mouse liver microsomes assessed as parent compound remaining at 1 uM after 1 hr; type: ADME, microsome
[5] = system: Liver; assay: Metabolic stability in human liver microsomes assessed as parent compound remaining at 1 uM after 1 hr; type: ADME, microsome
[6] = AUClast in Swiss albino mouse at 1 mg/kg, iv after 24 to 48 hrs by LC-MS/MS analysis; type: ADME, organism-based; conditions: in vivo
[7] = Initial concentration in Swiss albino mouse at 1 mg/kg, iv by LC-MS/MS analysis; type: ADME, organism-based; conditions: in vivo
How it was run: (§1)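 Male Swiss albino mice given 1 mg/kg iv in 20% NMP/40% PEG-400 in 100 mM citrate buffer pH 3. Plasma sampled at 0.083, 0.25, 0.5, 1, 2, 4, 6, 8, 10, 24 and 48 h. Levels measured by LC–MS/MS; noncompartmental PK parameters.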

[8] = Half life in Swiss albino mouse at 1 mg/kg, iv by LC-MS/MS analysis; type: ADME, organism-based; conditions: Swiss albino, in vivo
[9] = Volume of distribution at steady state in Swiss albino mouse at 1 mg/kg, iv by LC-MS/MS analysis; type: ADME, organism-based; conditions: in vivo, read-out: Vdss; how it was run: as §1
[10] = Tmax in Swiss albino mouse at 25 mg/kg, po by LC-MS/MS analysis; type: ADME, organism-based; conditions: in vivo
How it was run: (§2)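 Male Swiss albino mice dosed orally at 25 mg/kg as a suspension in 0.5% CMC/0.08% Tween 80 in water. Plasma sampled 0.25–48 h, analysed by LC–MS/MS. F from dose-normalized AUClast against a 1 mg/kg iv dose.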

[11] = system: Mus musculus; assay: Oral bioavailability in Swiss albino mouse at 25 mg/kg by LC-MS/MS analysis; type: ADME, organism-based; conditions: in vivo; how it was run: as §2
[12] = AUClast in Swiss albino mouse at 25 mg/kg, po after 24 to 48 hrs by LC-MS/MS analysis; type: ADME, organism-based; conditions: in vivo
[13] = Cmax in Swiss albino mouse at 25 mg/kg, po by LC-MS/MS analysis; type: ADME, organism-based; set-up: dose 25 mg/kg, route oral; conditions: in vivo
[14] = Clearance in Swiss albino mouse at 1 mg/kg, iv by LC-MS/MS analysis; type: ADME, organism-based; conditions: in vivo
[15] = Metabolic stability in hamster liver microsomes assessed as parent compound remaining at 1 uM after 1 hr; type: ADME, microsome; conditions: read-out: Stability
[16] = system: Mus musculus; assay: Tmax in Swiss albino mouse at 40 mg/kg, po by LC-MS/MS analysis; type: ADME, organism-based; conditions: in vivo
[17] = system: Mus musculus; assay: Cmax in Swiss albino mouse at 40 mg/kg, po by LC-MS/MS analysis; type: ADME, organism-based; set-up: dose 40 mg/kg, route oral; conditions: in vivo
[18] = AUClast in golden Syrian hamster at 2 mg/kg, iv after 24 to 48 hrs by LC-MS/MS analysis; type: ADME, organism-based, Mesocricetus auratus; conditions: in vivo
How it was run: (§3)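 Fasted female golden Syrian hamsters. IV dose was 2 mg/kg as a solution in 20% NMP and 40% PEG-400 in citrate buffer (pH 3). Oral dosing at 40–50 mg/kg used PEG-400 as vehicle. Plasma was quantified by LC–MS/MS. AUClast was taken to the last time point (24 or 48 h).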

[19] = Initial concentration in golden Syrian hamster at 2 mg/kg, iv by LC-MS/MS analysis; type: ADME, organism-based, Mesocricetus auratus; conditions: in vivo
How it was run: (§4)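 Fasted female golden Syrian hamsters given 2 mg/kg iv as a solution in 20% NMP and 40% PEG-400 in citrate buffer pH 3. Plasma concentrations determined by LC–MS/MS to derive PK parameters.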

[20] = Volume of distribution at steady state in golden Syrian hamster at 2 mg/kg, iv by LC-MS/MS analysis; type: ADME, organism-based, Mesocricetus auratus; conditions: in vivo, read-out: Vdss; how it was run: as §4
[21] = Half life in golden Syrian hamster at 40 mg/kg, po by LC-MS/MS analysis; type: ADME, organism-based, Mesocricetus auratus; conditions: in vivo
[22] = Half life in Swiss albino mouse at 40 mg/kg, po by LC-MS/MS analysis; type: ADME, organism-based; conditions: in vivo
[23] = Clearance in golden Syrian hamster at 2 mg/kg, iv by LC-MS/MS analysis; type: ADME, organism-based, Mesocricetus auratus; conditions: in vivo
[24] = Cmax in golden Syrian hamster at 40 mg/kg, po by LC-MS/MS analysis; type: ADME, organism-based, Mesocricetus auratus; set-up: dose 40 mg/kg, route oral; conditions: in vivo; how it was run: as §3
[25] = AUClast in golden Syrian hamster at 40 mg/kg, po after 24 to 48 hrs by LC-MS/MS analysis; type: ADME, organism-based, Mesocricetus auratus; conditions: in vivo; how it was run: as §3
[26] = system: Syrian golden hamster; assay: Oral bioavailability in golden Syrian hamster at 40 mg/kg by LC-MS/MS analysis; type: ADME, organism-based, Mesocricetus auratus; conditions: in vivo
[27] = system: Mus musculus; assay: AUClast in Swiss albino mouse at 40 mg/kg, po after 24 to 48 hrs by LC-MS/MS analysis; type: ADME, organism-based; conditions: in vivo
[28] = Half life in golden Syrian hamster at 2 mg/kg, iv by LC-MS/MS analysis; type: ADME, organism-based, Mesocricetus auratus; conditions: in vivo; how it was run: as §3
[29] = Tmax in golden Syrian hamster at 40 mg/kg, po by LC-MS/MS analysis; type: ADME, organism-based, Mesocricetus auratus; conditions: in vivo

Compound	Stability [1] [%]	remaining at 0.5 h, 0.5 µM [2] [%]	Stability [3] [%]	Stability [4] [%]	Stability [5] [%]	remaining at 1 h, 1 µM [15] [%]	also measured
O=[N+]([O-])c1cn2c(n1)OC[C@@H](OCc1ccc(-c3ccc(OC(F)(F)F)cc3F)cn1)C2	84	69	88				
O=[N+]([O-])c1cn2c(n1)OC[C@H](OCc1cccc(-c3ccc(F)cc3)n1)C2	68		79				
O=[N+]([O-])c1cn2c(n1)OC[C@H](Oc1ccc(-c3ccc(OC(F)(F)F)cc3)nc1)C2				35	40		
O=[N+]([O-])c1cn2c(n1)OCC(COc1ccc(-c3ccc(F)cc3)nc1)C2 (stereo not given)		64					AUC(0-t) [6]: 3180 ng·h/mL; C0 [7]: 440 ng/mL; half-life [8]: 2.7 h; Vd [9]: 1.8 L/kg; Tmax [10]: 8 h; F [11]: 15%; AUC(0-t) [12]: 12000 ng·h/mL; Cmax [13]: 840 ng/mL; clearance [14]: 5.2 mL/min/kg
O=[N+]([O-])c1cn2c(n1)OC[C@@H](OCc1ccn(-c3ccc(OC(F)(F)F)cc3)n1)C2				67	87		
O=[N+]([O-])c1cn2c(n1)OC[C@@H](OCc1csc(-c3ccc(OC(F)(F)F)cc3)n1)C2	75	43	78				
O=[N+]([O-])c1cn2c(n1)OC[C@@H](OCc1cccc(-c3ccc(OC(F)(F)F)cc3)n1)C2	78	31	75				
O=[N+]([O-])c1cn2c(n1)OC[C@H](Oc1ccc(-c3ccc(F)cc3)nc1)C2				59	73		
O=C(Nc1ccccc1OC(F)(F)F)N[C@@H]1COc2nc([N+](=O)[O-])cn2C1	43	64	74				
O=[N+]([O-])c1cn2c(n1)OC[C@H](OCc1ccc(-c3ccc(OC(F)F)cc3)cn1)C2	86	45	71	56	49	11	
O=[N+]([O-])c1cn2c(n1)OC[C@H](OCc1cccc(-c3ccc(OC(F)(F)F)cc3)n1)C2	68	31	68				
O=[N+]([O-])c1cn2c(n1)OC[C@H](OCc1ccc(-c3ccc(OC(F)(F)F)cc3)cn1)C2		61			27	10	Tmax [16]: 4.7 h; Cmax [17]: 16000 ng/mL; AUC(0-t) [18]: 1300 ng·h/mL; C0 [19]: 650 ng/mL; Vd [20]: 8.2 L/kg; half-life [21]: 5.8 h; half-life [22]: 9.4 h; clearance [23]: 23 mL/min/kg; Cmax [24]: 5700 ng/mL; AUC(0-t) [25]: 62700 ng·h/mL; F [26]: 100%; AUClast [27]: 211000 ng·h/mL; half-life [28]: 6.3 h
O=[N+]([O-])c1cn2c(n1)OC[C@H](OCc1ccc(-c3ccc(OC(F)(F)F)cc3F)nc1)C2				41	37	9.2	AUC(0-t) [18]: 3690 ng·h/mL; Vd [20]: 3.2 L/kg; half-life [21]: 5.8 h; clearance [23]: 8.8 mL/min/kg; Cmax [24]: 4700 ng/mL; AUC(0-t) [25]: 46500 ng·h/mL; Tmax [29]: 3.3 h; half-life [28]: 5.3 h
O=[N+]([O-])c1cn2c(n1)OC[C@H](OCc1ccc(-c3ccc(OC(F)(F)F)cc3Cl)cn1)C2	81	57	65	27	16	5.8	
O=[N+]([O-])c1cn2c(n1)OC[C@H](OCc1ccc(-c3ccc(OC(F)F)cc3)nc1)C2				56	58	7.9	
